Measured values taken from ChEMBL document CHEMBL1133510, “Synthesis and evaluation of novel steroidal oxime inhibitors of P450 17 (17 alpha-hydroxylase/C17-20-lyase) and 5 alpha-reductase types 1 and 2” (J Med Chem, 2000).
Several values for one entry are separate records, joined by “and”; a condition that tells them apart may be missing. Identical values can stand only once.

Experiments:
[1] = biological target: T1, 3-oxo-5-alpha-steroid 4-dehydrogenase 1 (Homo sapiens, UniProt P18405); experiment: Evaluated for the inhibitory activity against human steroid 5-alpha-reductase type I in human DU-145 cell assay at 5 nM of androstenedione; assay type: cell-based
T1 sequence (P18405 whole entry): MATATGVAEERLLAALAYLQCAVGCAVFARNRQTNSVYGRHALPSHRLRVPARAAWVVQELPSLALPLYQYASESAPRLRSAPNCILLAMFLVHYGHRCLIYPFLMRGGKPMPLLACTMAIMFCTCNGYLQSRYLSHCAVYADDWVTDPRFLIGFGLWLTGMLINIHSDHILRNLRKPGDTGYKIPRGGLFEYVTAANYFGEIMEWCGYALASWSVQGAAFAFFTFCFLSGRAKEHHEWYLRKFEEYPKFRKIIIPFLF
Outline: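 Whole human DU-145 cells as source of type 1 enzyme, incubated with radiolabeled androstenedione at 5 nM; HPLC separation of product. IC50 = inhibitor concentration giving 50% inhibition; mean of at least two experiments.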

[2] = biological target: T2, Steroid 17-alpha-hydroxylase/17,20 lyase (Homo sapiens, UniProt P05093); experiment: Evaluated for the inhibitory activity towards Cytochrome P450 17 human enzyme using testicular microsome at 25 uM of substrate (progesterone); parameters: species or system Testis
T2 sequence (P05093 whole entry): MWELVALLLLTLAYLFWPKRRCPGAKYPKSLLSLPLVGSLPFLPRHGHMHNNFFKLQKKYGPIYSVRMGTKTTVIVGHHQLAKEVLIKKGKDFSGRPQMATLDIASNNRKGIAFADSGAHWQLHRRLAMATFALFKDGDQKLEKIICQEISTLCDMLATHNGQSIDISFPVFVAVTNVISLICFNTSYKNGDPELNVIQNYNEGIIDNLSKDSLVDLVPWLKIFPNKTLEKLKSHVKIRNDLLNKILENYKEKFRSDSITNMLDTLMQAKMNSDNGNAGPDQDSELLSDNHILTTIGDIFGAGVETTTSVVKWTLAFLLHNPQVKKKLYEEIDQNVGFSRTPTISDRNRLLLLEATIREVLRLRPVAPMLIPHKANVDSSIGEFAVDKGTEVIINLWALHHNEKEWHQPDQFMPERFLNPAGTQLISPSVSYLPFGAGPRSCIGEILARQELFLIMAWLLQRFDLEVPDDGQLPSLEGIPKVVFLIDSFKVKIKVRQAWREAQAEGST

[3] = biological target: T3, 3-oxo-5-alpha-steroid 4-dehydrogenase 2 (Homo sapiens, UniProt P31213); experiment: Evaluated for the inhibitory activity against human steroid 5-alpha-reductase type 2 from human BPH tissue at 210 nM of testosterone
T3 sequence (P31213 whole entry): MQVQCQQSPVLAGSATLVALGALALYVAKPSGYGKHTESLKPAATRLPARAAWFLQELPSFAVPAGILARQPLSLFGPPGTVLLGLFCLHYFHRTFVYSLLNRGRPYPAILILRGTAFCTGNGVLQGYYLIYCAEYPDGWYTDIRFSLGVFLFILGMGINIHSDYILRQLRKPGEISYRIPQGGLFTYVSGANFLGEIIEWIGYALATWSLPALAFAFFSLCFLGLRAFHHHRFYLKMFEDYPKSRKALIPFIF
Outline: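 Enzyme from prostate homogenate of BPH patients, assayed at pH 5.5 with radiolabeled testosterone at 210 nM; product separated by HPLC. IC50 taken as inhibitor concentration giving 50% inhibition; mean of at least two experiments.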

[4] = biological target: T4, Steroid 17-alpha-hydroxylase/17,20 lyase (Rattus norvegicus, UniProt P11715); experiment: Inhibition of Cytochrome P450 17 from rat testicular microsome at 25 uM progesterone; No inhibition
T4 sequence (P11715 whole entry): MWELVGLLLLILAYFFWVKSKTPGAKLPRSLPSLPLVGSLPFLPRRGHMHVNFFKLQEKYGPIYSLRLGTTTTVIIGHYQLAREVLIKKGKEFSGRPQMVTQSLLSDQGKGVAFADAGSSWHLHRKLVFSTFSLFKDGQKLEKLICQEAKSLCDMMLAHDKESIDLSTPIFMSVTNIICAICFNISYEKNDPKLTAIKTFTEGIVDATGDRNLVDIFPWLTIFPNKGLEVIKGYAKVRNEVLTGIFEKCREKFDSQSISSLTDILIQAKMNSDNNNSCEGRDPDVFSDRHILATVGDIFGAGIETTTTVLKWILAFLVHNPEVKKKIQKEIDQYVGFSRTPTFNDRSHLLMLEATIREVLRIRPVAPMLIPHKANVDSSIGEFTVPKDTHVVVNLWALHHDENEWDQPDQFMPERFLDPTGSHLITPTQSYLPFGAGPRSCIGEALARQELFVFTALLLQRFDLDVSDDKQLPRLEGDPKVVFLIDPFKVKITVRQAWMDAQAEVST

[5] = biological target: T2, Steroid 17-alpha-hydroxylase/17,20 lyase; experiment: Inhibition of human Cytochrome P450 17
Outline: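 Human testicular microsomes with 25 µM progesterone as substrate. Product quantified by RP-HPLC with UV detection. IC50 is the mean of at least two experiments.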

[6] = biological target: T4, Steroid 17-alpha-hydroxylase/17,20 lyase; experiment: Inhibition of rat Cytochrome P450 17
Outline: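 Microsomes from rat testes with 25 µM progesterone as substrate. Product measured by RP-HPLC with UV detection. IC50 is the mean of at least two experiments.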

[7] = biological target: T4, Steroid 17-alpha-hydroxylase/17,20 lyase; experiment: Inhibition of Cytochrome P450 17 from rat testicular microsome at 125 uM progesterone; No inhibition
[8] = biological target: T2, Steroid 17-alpha-hydroxylase/17,20 lyase; experiment: Inhibition of Cytochrome P450 17 of human testicular microsomes at 25 uM progesterone
Outline: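 Enzyme source was human testicular microsomes, with progesterone substrate at 25 µM and product determined by RP-HPLC with UV detection. IC50 is the inhibitor concentration giving 50% inhibition, reported as the mean of at least two experiments.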

[9] = biological target: T4, Steroid 17-alpha-hydroxylase/17,20 lyase; experiment: Evaluated for the inhibitory activity towards Cytochrome P450 17 rat enzyme using testicular microsome at 25 uM of substrate (progesterone); parameters: species or system Testis
Outline: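 Testicular microsomes (human for human enzyme, rat for rat enzyme) incubated with progesterone substrate at 25 µM; product measured by RP-HPLC with UV detection. IC50 = concentration giving 50% inhibition, mean of at least two experiments.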

[10] = biological target: T1, 3-oxo-5-alpha-steroid 4-dehydrogenase 1; experiment: Inhibition of Human steroid 5-alpha-reductase type I expressed in HEK293 cells; assay type: cell-based
Outline: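 Human 5α-reductase type 1 cDNA (plasmid pRcCMV-I) stably transfected into HEK293 cells, clones chosen under G418. 300 000 cells/well attached overnight at 37 °C, then fresh DMEM/10% FCS containing 5 nM [3H]androstenedione plus inhibitor (1% DMSO) for 30 min. Supernatant extracted with ether, product measured by HPLC. IC50 taken as mean of at least three experiments.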

[11] = biological target: T3, 3-oxo-5-alpha-steroid 4-dehydrogenase 2; experiment: Inhibition of Human steroid 5-alpha-reductase type II expressed in HEK293 cells; assay type: cell-based
Outline: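 Stably transfected HEK293 clones expressing full-length human type 1 or type 2 cDNA; 300 000 cells per well attached overnight at 37 °C. Fresh DMEM/10% FCS with 5 nM [3H]androstenedione and inhibitor added, final DMSO 1%. Incubated 30 min (type 1) or 13 min (type 2); supernatant ether-extracted and analysed by HPLC. Mean of at least three experiments.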

[12] = biological target: T5, Thromboxane-A synthase (Homo sapiens) (UniProt P24557); details: 50 uM
T5 sequence (whole entry): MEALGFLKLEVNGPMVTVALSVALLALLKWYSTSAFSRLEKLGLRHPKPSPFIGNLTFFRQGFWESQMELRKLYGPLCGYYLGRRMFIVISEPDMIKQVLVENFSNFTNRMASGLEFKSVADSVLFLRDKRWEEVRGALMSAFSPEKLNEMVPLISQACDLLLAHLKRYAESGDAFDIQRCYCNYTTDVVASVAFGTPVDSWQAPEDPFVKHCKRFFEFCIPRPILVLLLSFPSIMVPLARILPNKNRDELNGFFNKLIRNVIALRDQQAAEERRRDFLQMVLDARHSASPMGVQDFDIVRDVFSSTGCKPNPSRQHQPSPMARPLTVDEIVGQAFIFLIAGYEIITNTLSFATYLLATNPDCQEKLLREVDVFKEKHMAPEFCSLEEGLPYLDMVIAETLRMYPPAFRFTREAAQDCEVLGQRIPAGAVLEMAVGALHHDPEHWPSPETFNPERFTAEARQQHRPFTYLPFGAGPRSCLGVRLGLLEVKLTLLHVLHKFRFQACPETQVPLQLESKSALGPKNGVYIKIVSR

Structure (SMILES) | IC50 [2] [nM] | IC50 [9] [µM] | IC50 [1] [nM] | IC50 [3] | other results
CC12CCC(O)CC1=CCC1C2CCC2(C)C(c3c[nH]cn3)=CCC12 (centres undefined) |  |  |  |  | IC50 [5]: 40 nM; IC50 [6]: 180 nM
C/C(=N/O)[C@H]1CC[C@H]2[C@@H]3CC=C4C[C@@H](O)CC[C@]4(C)[C@H]3CC[C@]12C |  |  |  |  | IC50 [7]: Not Active; IC50 [8]: 1650 nM
C/C(=N/O)C1=CCC2C3CCC4=CC(=O)CCC4(C)C3CCC12C (centres undefined) | 100 | > 125 | > 10000 | > 10000 nM | 
C/C(=N/O)[C@H]1CCC2C3CCC4=CC(=O)CCC4(C)C3CCC21C (some centres undefined) | > 2500 | > 125 | 1630 | 580 nM and 1170 nM | IC50 [10]: 1770 nM
CC(C)(C)NC(=O)[C@H]1CC[C@H]2[C@@H]3CC[C@H]4NC(=O)C=C[C@]4(C)[C@H]3CC[C@]12C [FINASTERIDE] |  |  | 40 |  | IC50 [11]: 60 nM; IC50 [10]: 540 nM
O=C(O)c1ccc(OCCn2ccnc2)cc1 |  |  |  |  | IC50 [12]: 1.1 µM

More lines, main results first:

IC50 [2] [nM] | IC50 [9] [µM] | Structure (SMILES) | IC50 [1] [nM] | IC50 [3] | other results
> 2500 |  | C/C(=N/O)[C@H]1CCC2C3CC(=O)C4=CC(=O)CCC4(C)C3CCC21C (some centres undefined) | > 10000 | 3200 nM | IC50 [4]: Not Active
> 2500 | 3.6 | C/C(CC1CCC2C3CCC4=CC(=O)CCC4(C)C3CCC12C)=N\O (centres undefined) | 900 | 470 nM | 
1180 | 9.8 | C/C(CC1CCC2C3CC=C4CC(O)CCC4(C)C3CCC12C)=N\O (centres undefined) |  |  | 
> 2500 | > 125 | C/C(=N/O)C1CC=C2C3CC=C4CC(O)CCC4(C)C3CCC21C (centres undefined) |  |  | 
